Assay outcomes as filed in PubChem BioAssay.
Compounds with a hit are over-represented: about 1.9% of the library has one in this group of screens.
UBC9 SUMO inh: blocks human SUMOylation mediated by UBC9 | P63279 | HTRF SUMOylation assay, SAE1/SAE2 + UBC9, in vitro | inhibition, % at 35 µM | 290,000 compounds, 0.36% hits; in the data active = inhibition above about 50%, passing the limit was not always enough
Target sequence (P63279 whole entry, looked up): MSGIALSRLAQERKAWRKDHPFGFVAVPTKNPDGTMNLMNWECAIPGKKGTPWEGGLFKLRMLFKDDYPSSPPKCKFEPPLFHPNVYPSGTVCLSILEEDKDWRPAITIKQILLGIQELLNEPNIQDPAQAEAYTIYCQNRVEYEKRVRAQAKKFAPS
T cell HTS: T cell immune modulators affecting CD8 T cell-vesicle binding | 2C CD8+ T cell-vesicle binding, flow cytometry; hits give low values | response (vesicle binding), % at 7 µM | 330,000 compounds, 0.068% hits;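 active = response, share of CD8 T cells binding vesicles, and their 90th percentile fluorescence all below set limits, cut at about 80% in these data, passing the limit was not always enough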;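 note: values below 100% mean blocked vesicle binding to the CD8+ T cells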
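Test system: purified 2C TCR transgenic mouse naive CD8+ T cells. Probe or stimulus: QL9-peptide-loaded Drosophila micro-vesicles bearing Ld, ICAM-1 and B7-1. Incubation: binding step 1.5 h, 37 °C, antibody labelling 20 min, ice. Measured by: flow cytometry of vesicle-bound cells.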
Fh CTSL1 inh: cathepsin L1 inhibition, PFM18AAP counter-screen | recombinant F. hepatica cathepsin L1, Z-Leu-Arg-MCA fluorescence | inhibition, % at 5.96 µM | 300,000 compounds, 0.49% hits | AID 1906;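 active = inhibition above the mean of all tested compounds plus 3 SD, set per screening campaign, cut at about 17% in these data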;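 note: 0% = plate median of test compound wells and 100% = 1 µM Z-Phe-Ala-diazomethylketone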
pCIP destab: p/CIP protein destabilization | F442A p/CIP-EGFP cells, EGFP fluorescence, 16 h | decrease of EGFP signal, % at 10 µM | 290,000 compounds, 0.01% hits | AID 1984;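 active = EGFP signal decrease of at least 30% at 10 µM or well 3 SD below plate mean, unless failing retest; inactive = the rest, including hits failing retest or dose response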
VIM-2 inh: blocks Pseudomonas aeruginosa VIM-2 metallo-beta-lactamase. AID 1527. 290,000 compounds, 0.89% hits. purified VIM-2, nitrocefin hydrolysis, epi-absorbance fluorescence. inhibition, % at 5.6 µM;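 active = inhibition above the mean of all tested compounds plus 3 SD, cutoff set per screening run, cut at about 7.5% in these data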;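 note: red hydrolysis product quenches plate fluorescence so inhibitors raise well fluorescence; 0% = enzyme with DMSO and 100% = DMSO without enzyme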
IMP-1 inh-1: inhibitors of Pseudomonas aeruginosa IMP-1 metallo-beta-lactamase; 290,000 compounds, 0.45% hits; purified IMP-1, nitrocefin hydrolysis, epi-absorbance fluorescence; AID 1556; inhibition, % at 5.6 µM;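 active = inhibition above the mean plus 3 SD of all compounds in the same screening run, cut at about 4.5% in these data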;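 note: 0% = IMP-1 with DMSO and 100% = DMSO wells lacking enzyme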
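Material – recombinant IMP-1 enzyme, purified · Amount – IMP-1 0.2 nM before substrate addition · Medium – HEPES buffer pH 7.1 with ZnSO4 and Brij 35 · Timing – 25 °C, 15 min preincubation, 25 min reaction · Measured by – plate fluorescence quenching by hydrolysis product, ex 480/em 530 nm · Read-out – percent enzyme inhibition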
IMP-1 inh-2: blocks IMP-1 metallo-beta-lactamase in VIM-2 selectivity screen; shares compounds with VIM-2 inh; purified IMP-1, nitrocefin hydrolysis, epi-absorbance fluorescence; inhibition, % at 5.6 µM; 1,300 tested, under 10 active; AID 1856; call rule not given here;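 note: 0% = enzyme with vehicle and 100% = vehicle without enzyme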
VIM-2 FRET ctr: counter-screen for VIM-2 inhibitors: epi-absorbance artifacts via FRET; inhibition, % at 5.6 µM; AID 1857; 1,300 compounds, 23% hits; shares compounds with VIM-2 inh; purified VIM-2, CCF2 FRET substrate hydrolysis;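 active = inhibition above the mean of all tested compounds plus 3 SD, cut at about 19% in these data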;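 note: 0% = VIM-2 plus DMSO and 100% = no enzyme wells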
TEM-1 inh: selectivity counter-screen for VIM-2 inhibitors: E. coli TEM-1 inhibitors. shares compounds with VIM-2 inh. Purified TEM-1, nitrocefin hydrolysis, epi-absorbance fluorescence. inhibition, % at 5.6 µM. 1,300 compounds, 3% hits. AID 1866;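 active = inhibition above that campaign's mean inhibition plus 3 SD, cut at about 0.46% in these data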;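 note: 0% = TEM-1 with DMSO and 100% = TEM-1 with 100 µM potassium clavulanate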
Target sequence (P62593 whole entry, looked up): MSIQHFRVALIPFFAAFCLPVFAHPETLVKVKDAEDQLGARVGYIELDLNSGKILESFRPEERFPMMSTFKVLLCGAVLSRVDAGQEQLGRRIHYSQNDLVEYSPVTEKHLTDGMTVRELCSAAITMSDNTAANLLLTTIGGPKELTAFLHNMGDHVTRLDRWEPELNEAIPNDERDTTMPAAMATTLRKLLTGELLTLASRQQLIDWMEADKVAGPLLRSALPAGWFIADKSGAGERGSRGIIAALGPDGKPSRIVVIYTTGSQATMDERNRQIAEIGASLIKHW
VIM-2 confirm 2: confirmation of P. aeruginosa VIM-2 metallo-beta-lactamase inhibitors | shares compounds with VIM-2 inh | purified VIM-2, nitrocefin hydrolysis, epi-absorbance | inhibition, % at 5.6 µM | 1,300 compounds, 96% hits;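 active = inhibition of the VIM-2 beta-lactamase enzyme above about 11% from the earlier first-round screen, limit read from the data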;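 note: 0% = VIM-2 with DMSO and 100% = buffer wells without enzyme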
The depositor's hits bear a star; i = inactive; x = not tested or not shown.

SMILES	UBC9 SUMO inh	T cell HTS	Fh CTSL1 inh	pCIP destab	VIM-2 inh	IMP-1 inh-1	IMP-1 inh-2	VIM-2 FRET ctr	TEM-1 inh	VIM-2 confirm 2
C=C(C)COc1cc2oc(=O)c(CC(=O)N3C[C@H]4C[C@@H](C3)c3cccc(=O)n3C4)c(C)c2cc1Cl	19.7	72.2	2.7	-8.2	-0.7	-2.2	x	x	x	x
Cc1nn2c(-c3ccco3)nnc2c2ccccc12	8.5	394.0	-0.7	-10.0	13.1*	0.4	-2.4	-2.3	-4.4	26.5*
Cc1nnc(NC(=O)C2CC(=O)N(c3ccc4c(c3)OCCO4)C2)s1 (stereo not given)	x	214.6	x	x	x	x	x	x	x	x
Cc1nn2c(NCCCn3ccnc3)cc(C(C)C)nc2c1-c1ccccc1	8.6	206.0	-0.9	0.0	20.2*	-1.1	-3.4	-25.8	-6.0	29.4*
COc1ccc(-c2nn(C)c3sc(C(=O)NCCN(C)C)cc23)cc1OC	21.7	285.5	5.4	6.9	16.8*	-3.0	-2.7	-1.8	-6.1	29.8*
CC(C)CCn1c(=O)c2sccc2n2c(CCCC(=O)N3CCN(c4ccccn4)CC3)nnc12	5.1	i	-7.0	-11.3	8.6*	-2.3	x	x	x	x
COc1ccc(-n2c(=S)[nH]c3ccccc3c2=S)cc1	14.4	242.7	-1.2	7.0	14.2*	-2.3	-2.7	26.9*	-5.5	18.5*
CCSc1ccc2nnc(-c3ccc(F)cc3)n2n1	20.1	216.9	3.3	1.7	13.9*	-2.1	-1.3	-4.0	0.3	24.4*
CCCSC1=C(C#N)C(c2ccc(Cl)cc2Cl)CC(=O)N1 (stereo not given)	-8.2	371.8	-2.1	-10.7	-2.2	-5.3	x	x	x	x
Cc1cc(C(=O)N2CCCC(CO)(Cc3ccc(F)cc3)C2)c(C)o1 (stereo not given)	7.8	232.6	-2.6	-19.1	-2.1	-2.6	x	x	x	x
Cc1c(C)c2ccc(OCC(=O)NC3CCN(Cc4ccccc4)CC3)c(C)c2oc1=O	15.5	249.4	-1.4	-18.8	21.2*	-2.1	-2.6	-0.5	-10.9	31.0*
Cc1ccsc1C(=O)OCC(=O)NC1CCCCC1C (stereo not given)	x	237.5	x	x	x	x	x	x	x	x
O=C1Nc2cc(C(=O)NCCCN3CCOCC3)ccc2S/C1=C/c1cccc(Cl)c1	16.7	368.1	6.7	-10.3	28.9*	-2.4	-2.3	49.2*	-6.6	33.0*
CCCN(CCC)CCCNC(=O)c1cc2c(=O)n(C)c3ccccc3c2n1C	16.2	257.6	3.6	-13.1	26.0*	-2.5	-2.6	1.2	-6.0	29.7*
CCOC(=O)C1CCN(Cc2cc(Cl)c3ccccc3c2O)CC1	10.4	213.2	-7.2	-10.8	-1.3	1.4	x	x	x	x
CCCc1[nH][nH]c(=O)c1C(c1ccc(Cl)cc1)C(C#N)C#N (stereo not given)	1.2	406.0	-0.3	-2.5	12.5*	-3.0	-4.1	14.9	-6.5	0.2
COc1cc(/C=N/NC(=O)c2cc(-c3ccco3)nc3ccccc23)cc(OC)c1O	60.1	190.2	3.0	0.5	-0.3	-2.9	x	x	x	x
O=[N+]([O-])c1cc(CN2CCOCC2)c2cccnc2c1O	89.0*	x	x	-25.5	45.8*	-2.4	-4.4	3.7	-7.1	49.4*
[O-]c1n[n+](-c2ccc(Cl)cc2Cl)cc2ccccc12	5.8	176.0	7.9	-5.8	0.1	-4.4	x	x	x	x
Cc1cc(C)c2c(N)c3ccccc3nc2n1	38.8	366.1	-1.0	-5.7	16.2*	-2.8	-3.5	-6.9	-5.5	33.2*
CCOC(=O)c1c(C)c(-c2ccccc2)n(CC(=O)NCCC(C)C)c1C	8.9	580.2	88.8*	-10.8	-2.9	-1.3	x	x	x	x
Cc1c(OC(C)C(=O)NCCCN2CCOCC2)ccc2c1oc(=O)c1ccccc12 (stereo not given)	20.4	i	4.5	-4.4	19.3*	-1.2	-3.1	1.7	-10.9	29.4*
CCSc1ccc2nnc(-c3cccs3)n2n1	36.0	264.3	-3.6	-5.4	16.7*	-2.2	-2.8	-3.2	-7.8	27.6*
[O-]c1n[n+](-c2ccc(Cl)cc2)cc2ccccc12	40.6	x	1.2	-18.2	19.1*	-2.1	-3.4	-10.7	-0.4	2.2
COc1cc(/C=N/N2CCN(Cc3ccc(C)cc3)CC2)cc(OC)c1O	-7.7	273.1	-0.1	-2.1	21.7*	-7.8	-5.7	-7.7	-8.6	31.8*
SMILES	UBC9 SUMO inh	T cell HTS	Fh CTSL1 inh	pCIP destab	VIM-2 inh	IMP-1 inh-1	IMP-1 inh-2	VIM-2 FRET ctr	TEM-1 inh	VIM-2 confirm 2
Nc1nc(N)nc(-c2ccccn2)n1	-1.9	670.5	-0.6	-6.2	-1.6	-10.3	x	x	x	x
Cc1ccc2oc(-c3cccc(NC(=O)Cc4cccs4)c3)nc2c1	14.6	139.5	3.9	-7.2	-0.4	-2.2	x	x	x	x
Cc1cc(=O)n2[nH]c(C)c(-c3ccccc3)c2n1	18.7	508.0	-3.2	-17.9	-2.2	-8.2	x	x	x	x
Cc1c(OCC(=O)NCC(O)c2ccccc2)ccc2c(-c3ccccc3)cc(=O)oc12 (stereo not given)	-8.2	306.9	-0.3	5.8	12.6*	-2.9	-2.2	-0.4	-7.0	26.3*
CC(C)[C@H](NC(=O)c1ccccc1)C(=O)Nc1ccc2c(c1)OCO2	x	269.3	x	x	x	x	x	x	x	x
Cc1ccccc1NC(=O)c1c(C)[nH]c(=S)c(C#N)c1-c1ccc(Cl)cc1	6.4	176.6	2.0	19.9	-4.7	-3.4	x	x	x	x
COc1ccc(NC(=O)CN(C)C(=O)/C=C/c2cn(-c3ccccc3)nc2-c2ccc(C)cc2)cc1	x	332.3	20.0*	x	x	x	x	x	x	x
O=C(Cn1ncc2c([nH]c3ccccc32)c1=O)N1CCOCC1	-3.5	136.9	0.6	0.2	-0.6	-3.0	x	x	x	x
O=C1c2ccccc2-c2onc3ccc(N4CCCC4)c1c23	-51.5	x	x	-26.2	13.5*	2.3	4.4	4.2	2.9*	24.7*
CN1C(=O)c2cccc(NCCCN3C(=O)c4ccccc4C3=O)c2C1=O	28.6	258.3	-1.8	-13.6	-2.8	0.3	x	x	x	x
Cc1cc(NC(=O)c2ccc3c(c2)OCCO3)no1	-9.7	213.8	-3.3	-1.6	-2.2	-3.0	x	x	x	x
CCN1CCN(C(=O)CSc2cc(=O)n(C)c3ccccc23)CC1	14.8	514.4	-0.7	13.9	36.9*	-2.7	-2.1	-1.8	-4.5	56.4*
